Results reported in ChEMBL document CHEMBL4619791, “3-Difluoroalkyl Quaternary Oxindoles Inhibit Macrophage Pyroptosis by Blocking Inflammasome Recruitment of Caspase-1” (ACS Med Chem Lett, 2020).
Blank lines part the entries; values can stand above or below the compound they belong to. Calls of active or inactive are those of the source. The rule behind the calls is not given here.

Key:
J774.A1 [1] = assay: Inhibition of pyroptosis in LPS-primed immortalized mouse […] cells assessed as reduction in nigericin-induced IL-beta secretion by imaging analysis; type: functional
[2] = Toxicity in zebrafish embryo; parameters: species or system Danio rerio; settings: in vivo
Outline: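 Zebrafish embryos exposed to compound. EC100 is the concentration at which all treated embryos show early lethality, embryonic defects or developmental delay.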

J774.A1 [3] = assay: Inhibition of pyroptosis in LPS-primed immortalized mouse […] cells followed by subsequent nigericin stimulation by imaging analysis; type: functional, cell-based
Caspase-1 (Homo sapiens) = biological target: T1, Caspase-1 (Homo sapiens) (UniProt P29466); assay: Inhibition of pronase-mediated caspase-1 degradation in HEK293 cell lysate at 5 uM measured after 30 mins by DARTS based Western blot analysis; type: cell-free
T1 sequence (whole entry): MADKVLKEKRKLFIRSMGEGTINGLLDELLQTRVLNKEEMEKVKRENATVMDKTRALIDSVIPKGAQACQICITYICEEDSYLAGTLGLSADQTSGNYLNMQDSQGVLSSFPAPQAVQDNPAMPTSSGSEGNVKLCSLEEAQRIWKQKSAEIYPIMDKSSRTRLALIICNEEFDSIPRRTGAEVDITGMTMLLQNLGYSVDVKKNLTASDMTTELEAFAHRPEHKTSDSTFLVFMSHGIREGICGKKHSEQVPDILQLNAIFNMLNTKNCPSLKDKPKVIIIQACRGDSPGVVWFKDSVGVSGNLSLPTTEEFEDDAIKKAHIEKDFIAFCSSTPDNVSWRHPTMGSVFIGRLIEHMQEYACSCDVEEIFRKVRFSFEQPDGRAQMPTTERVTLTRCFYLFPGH
Outline: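 DARTS assay: cell lysates pretreated with compound, then digested with different Pronase concentrations. Caspase-1 stability read by immunoblot against a histone H3 control.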

Structure (SMILES): N#CC(C#N)C1(C(F)(F)C(=O)c2ccc(Cl)cc2)C(=O)Nc2ccccc21 (stereo not drawn)
- Activity (J774.A1 [1]): 252.29 pg/mL
- EC100 [2]: 20 µM

Structure (SMILES): CCOC(CN1C(=O)C(NC(=O)OC(C)(C)C)(C(F)(F)C(=O)c2ccc(OC)cc2)c2ccccc21)OCC (stereo not drawn)
- EC50 (J774.A1 [3]): 17.5 µM
- Activity (J774.A1 [1]): 202.6 pg/mL
- EC100 [2]: > 50 µM

- inhibition (Caspase-1 (Homo sapiens)): inactive
Structure (SMILES): CN1C(=O)C(NC(=O)OC(C)(C)C)(C(F)(F)C(=O)c2ccccc2)c2ccccc21 (stereo not drawn)
- Activity (J774.A1 [1]): 232.64 pg/mL
- EC100 [2]: > 50 µM

Structure (SMILES): CC(C)(C)OC(=O)NC1(C(F)(F)C(=O)c2ccccc2)C(=O)Nc2ccccc21 (stereo not drawn)
- Activity (J774.A1 [1]): 240.83 pg/mL
- EC100 [2]: > 50 µM

Structure (SMILES): CCOC(CN1C(=O)C(NC(=O)OC(C)(C)C)(C(F)(F)C(=O)c2ccccc2)c2ccccc21)OCC (stereo not drawn)
- EC50 (J774.A1 [3]): 9.5 µM
- Activity (J774.A1 [1]): 222.04 pg/mL
- EC100 [2]: 50 µM
